Experimental data: PMC12502093 (RSC Advances, 2025)
In brackets after ≈: the same amount, converted by molar mass.

Columns and labels:
BCL2 = experiment: qRT-PCR gene expression in MCF7 cells: BCL2; assay type: cell-based, human; conditions: compound at IC50, 48 h, relative to β-Actin, vs control
Outline: (§1)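 MCF7 cells (3 × 10^4 per well) were treated 48 h with test compound. Total RNA was column-extracted and reverse-transcribed to first-strand cDNA. SYBR Green qPCR ran 95 °C 10 min, then 40 cycles of 95 °C 15 s, 60 °C 30 s, 72 °C 30 s. Expression was normalised to β-Actin by 2−ΔΔCT relative to untreated control. Data are mean ± SEM; Student's t-test, P < 0.05.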

MCF7 cells = experiment: Neutral red uptake cytotoxicity assay, MCF7; assay type: cell-based, human; conditions: for IC50: Homo sapiens, MCF7, 48 h, read-out: IC50 (μM) MCF7; for (SI) MCF7, selectivity index: SI = IC50 MDCK cell/IC50 MCF7 cell
Outline: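 Neutral red uptake. Log-phase cells were grown in DMEM with 10% FBS at 37 °C, 5% CO2, at 10^4 cells/well. They were exposed 48 h to 12.5, 25, 50 and 100 μM test compound (DMSO final <0.2%), then given neutral red medium for 2 h and washed with DPBS. Dye was extracted with 1% acetic acid/50% ethanol and read at 450/630 nm. IC50 came from log concentration versus intensity, three runs averaged. SI = MDCK IC50 / MCF7 IC50.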

JAK2 = experiment: qRT-PCR gene expression in MCF7 cells: JAK2; assay type: cell-based, human; conditions: compound at IC50, 48 h, relative to β-Actin, vs control
Outline: as §1

C. albicans ATCC 10231 [1] = experiment: Agar well diffusion test; assay type: cell-based; conditions: AWDT; for Zone of inhibition, inhibition scale: C. albicans ATCC 10231; for Zone of inhibition: C. albicans ATCC 10231, average of triplicate
C. albicans ATCC 10231 [2] = experiment: Minimum inhibitory concentration, C. albicans; assay type: cell-based; conditions: Candida albicans, ATCC10231, read-out: MIC (mg mL^−1)
Outline: (§2)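 MIC was determined by a previously reported method for compounds selected from the well-diffusion screen and is expressed in mg mL−1. […] For C. albicans, 100 μL of negative cells went onto potato dextrose agar at 25 °C/72 h.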

A. flavus isolate = experiment: Agar well diffusion test; assay type: cell-based; conditions: AWDT; for Zone of inhibition: average of triplicate
Outline: (§3)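 Agar well diffusion. Test compounds were placed in wells on agar inoculated with the reference strain or isolate. After incubation, inhibition zone diameters were measured in mm with a caliper. Runs were in triplicate and the zone averaged. Scale: 0 = no inhibition; 0–6 mm (−); 7–11 mm (+); 12–14 mm (++); 15–17 mm (+++).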

BAX = experiment: qRT-PCR gene expression in MCF7 cells: BAX; assay type: cell-based, human; conditions: compound at IC50, 48 h, relative to β-Actin, vs control
Outline: as §1

Cyclin D1 = experiment: qRT-PCR gene expression in MCF7 cells: Cyclin D1; assay type: cell-based, human; conditions: compound at IC50, 48 h, relative to β-Actin, vs control
Outline: as §1

STAT3 [3] = molecular target: STAT3 (Homo sapiens, UniProt P40763); experiment: STAT3 tyrosine phosphorylation inhibition; assay type: biochemical; conditions: STAT3 phosphorylation IC50 (μM) (mean ± SD), ELISA, eight dilutions 100-0.03 μM
E. coli O157 ATCC 700728 [4] = experiment: Agar well diffusion test; assay type: cell-based; conditions: AWDT; for Zone of inhibition: E. coli O157 ATCC 700728, average of triplicate; for Zone of inhibition, inhibition scale: E. coli O157 ATCC 700728
Outline: as §3

IL6 = experiment: qRT-PCR gene expression in MCF7 cells: IL6; assay type: cell-based, human; conditions: compound at IC50, 48 h, relative to β-Actin, vs control
Outline: as §1

c-MYC = experiment: qRT-PCR gene expression in MCF7 cells: c-MYC; assay type: cell-based, human; conditions: compound at IC50, 48 h, relative to β-Actin, vs control
Outline: as §1

STAT3 [5] = experiment: qRT-PCR gene expression in MCF7 cells: STAT3; assay type: cell-based, human; conditions: compound at IC50, 48 h, relative to β-Actin, vs control
Outline: as §1

S. aureus ATCC 25923 = experiment: Agar well diffusion test; assay type: cell-based; conditions: AWDT; for Zone of inhibition, inhibition scale: S. aureus ATCC 25923; for Zone of inhibition: S. aureus ATCC 25923, average of triplicate
Outline: as §3

E. coli topoisomerase IV = E. coli topoisomerase IV (Escherichia coli, UniProt P20083); experiment: E. coli topoisomerase IV cleavage assay; assay type: biochemical
E. coli DNA gyrase = E. coli DNA gyrase (Escherichia coli, UniProt P0AES6); experiment: E. coli DNA gyrase supercoiling assay; assay type: biochemical
Outline: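 Commercial kit assay of E. coli DNA gyrase supercoiling. Relaxed plasmid DNA is the substrate, and relaxed and supercoiled forms are separated by agarose gel electrophoresis. Test compounds were dissolved in DMSO and added at different concentrations to derive IC50.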

E. coli O157 ATCC 700728 [6] = experiment: Minimum inhibitory concentration, E. coli; assay type: cell-based; conditions: Escherichia coli, ATCC700728, read-out: MIC (mg mL^−1)
Outline: as §2

STAT3 (Homo sapiens, UniProt P40763), sequence (P40763 whole entry, the tested form may be a part): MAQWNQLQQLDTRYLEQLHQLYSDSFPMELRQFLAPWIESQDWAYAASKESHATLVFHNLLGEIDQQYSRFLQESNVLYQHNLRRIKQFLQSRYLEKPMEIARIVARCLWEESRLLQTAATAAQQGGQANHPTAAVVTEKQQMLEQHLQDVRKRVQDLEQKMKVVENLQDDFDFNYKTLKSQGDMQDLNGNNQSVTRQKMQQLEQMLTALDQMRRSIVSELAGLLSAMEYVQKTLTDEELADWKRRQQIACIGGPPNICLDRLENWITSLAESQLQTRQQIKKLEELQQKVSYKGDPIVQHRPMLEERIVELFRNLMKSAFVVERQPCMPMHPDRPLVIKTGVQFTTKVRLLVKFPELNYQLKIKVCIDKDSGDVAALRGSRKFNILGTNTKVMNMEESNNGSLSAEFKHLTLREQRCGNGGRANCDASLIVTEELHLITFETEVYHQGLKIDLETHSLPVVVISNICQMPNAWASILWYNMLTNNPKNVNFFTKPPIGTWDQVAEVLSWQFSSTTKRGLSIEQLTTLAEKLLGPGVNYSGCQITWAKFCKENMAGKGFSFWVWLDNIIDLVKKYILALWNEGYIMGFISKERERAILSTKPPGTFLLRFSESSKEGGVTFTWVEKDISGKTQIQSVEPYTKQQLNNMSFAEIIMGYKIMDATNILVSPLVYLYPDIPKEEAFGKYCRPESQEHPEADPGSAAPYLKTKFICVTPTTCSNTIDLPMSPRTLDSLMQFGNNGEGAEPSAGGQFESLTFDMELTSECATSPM
E. coli topoisomerase IV, sequence (P20083 whole entry): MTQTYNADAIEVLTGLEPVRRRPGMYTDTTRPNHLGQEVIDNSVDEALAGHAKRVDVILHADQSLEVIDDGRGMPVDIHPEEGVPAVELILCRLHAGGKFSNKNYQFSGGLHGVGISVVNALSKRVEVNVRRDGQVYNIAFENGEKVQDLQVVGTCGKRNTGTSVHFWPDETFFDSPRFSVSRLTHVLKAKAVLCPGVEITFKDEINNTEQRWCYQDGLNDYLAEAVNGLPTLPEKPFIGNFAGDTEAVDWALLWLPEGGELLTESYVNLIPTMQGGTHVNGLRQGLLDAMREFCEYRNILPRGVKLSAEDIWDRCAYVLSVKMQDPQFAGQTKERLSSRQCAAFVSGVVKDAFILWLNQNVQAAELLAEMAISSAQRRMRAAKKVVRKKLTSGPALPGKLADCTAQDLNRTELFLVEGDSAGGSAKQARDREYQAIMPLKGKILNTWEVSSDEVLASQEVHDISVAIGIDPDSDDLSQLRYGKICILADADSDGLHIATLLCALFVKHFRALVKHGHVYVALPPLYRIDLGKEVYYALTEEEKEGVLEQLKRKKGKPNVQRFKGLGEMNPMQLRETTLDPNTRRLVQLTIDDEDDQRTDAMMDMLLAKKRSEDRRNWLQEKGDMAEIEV
E. coli topoisomerase IV, sequence (P0AFI2 whole entry partner): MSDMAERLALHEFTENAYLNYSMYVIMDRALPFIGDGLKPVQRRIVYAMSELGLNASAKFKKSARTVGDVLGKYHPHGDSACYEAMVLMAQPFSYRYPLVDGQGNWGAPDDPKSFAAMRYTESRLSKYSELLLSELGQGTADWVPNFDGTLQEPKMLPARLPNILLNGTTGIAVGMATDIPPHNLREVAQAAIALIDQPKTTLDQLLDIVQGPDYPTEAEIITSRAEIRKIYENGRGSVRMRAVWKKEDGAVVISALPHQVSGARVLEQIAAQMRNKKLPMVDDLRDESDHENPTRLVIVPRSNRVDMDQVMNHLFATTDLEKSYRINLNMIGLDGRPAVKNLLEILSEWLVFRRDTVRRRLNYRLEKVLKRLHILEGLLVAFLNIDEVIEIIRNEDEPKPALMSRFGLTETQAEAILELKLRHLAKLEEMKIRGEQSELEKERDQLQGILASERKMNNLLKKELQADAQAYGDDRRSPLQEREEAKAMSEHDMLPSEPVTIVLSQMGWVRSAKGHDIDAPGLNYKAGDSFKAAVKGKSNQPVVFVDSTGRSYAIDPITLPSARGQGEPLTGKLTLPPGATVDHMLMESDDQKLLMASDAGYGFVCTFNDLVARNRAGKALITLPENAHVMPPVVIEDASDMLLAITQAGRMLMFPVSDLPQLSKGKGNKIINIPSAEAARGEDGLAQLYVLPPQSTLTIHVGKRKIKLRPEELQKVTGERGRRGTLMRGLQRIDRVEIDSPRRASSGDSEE

`CC(=O)c1ccc2cc(S(=O)(=O)Nc3ccccn3)ccc2c1` [Compound 5i, 6-Acetyl-N-(pyridin-2-yl)naphthalene-2-sulfonamide] was tested, and the “BCL2 gene expression level” value (BCL2) was “significant decrease”, the IC50 (MCF7 cells) was 41.6 µM and the “(SI) MCF7, selectivity index” value (MCF7 cells) was 2.13. The “JAK2 gene expression level” value (JAK2) was “significant decrease”, the “Zone of inhibition, inhibition scale” value (C. albicans ATCC 10231 [1]) was “+ (7–11 mm (+))” and the Zone of inhibition (C. albicans ATCC 10231 [1]) was 14 mm. The MIC (C. albicans ATCC 10231 [2]) was 40 mg/mL (≈ 123 mM), the “Zone of inhibition, inhibition scale” value (A. flavus isolate) was “− (0–6 mm (−))” and the Zone of inhibition (A. flavus isolate) was 0 mm. For the same compound, the “BAX gene expression level” value (BAX) was “significant increase”, the “Cyclin D1 gene expression level” value (Cyclin D1) was “significant decrease” and the IC50 (STAT3 [3]) was 8.58 ± 0.9 µM. For the same compound, the Zone of inhibition (E. coli O157 ATCC 700728 [4]) was 11 mm, the “IL6 gene expression level” value (IL6) was “significant decrease” and the “c-MYC gene expression level” value (c-MYC) was “significant decrease”. The “STAT3 gene expression level” value (STAT3 [5]) was “significant decrease”, the “Zone of inhibition, inhibition scale” value (S. aureus ATCC 25923) was “− (0–6 mm (−))” and the Zone of inhibition (S. aureus ATCC 25923) was 0 mm.
With `CC(=O)c1ccc2cc(S(=O)(=O)Nc3ccccc3Cl)ccc2c1` [Compound 5c, 6-Acetyl-N-(2-chlorophenyl)naphthalene-2-sulfonamide] the “Zone of inhibition, inhibition scale” value (C. albicans ATCC 10231 [1]) was “+++ (15–17 mm (+++))”, the Zone of inhibition (C. albicans ATCC 10231 [1]) was 16 mm and the MIC (C. albicans ATCC 10231 [2]) was 20 mg/mL (≈ 55.6 mM). The “Zone of inhibition, inhibition scale” value (A. flavus isolate) was “− (0–6 mm (−))”, the Zone of inhibition (A. flavus isolate) was 0 mm and the “Zone of inhibition, inhibition scale” value (E. coli O157 ATCC 700728 [4]) was “++ (12–14 mm (++))”. For the same compound, the Zone of inhibition (E. coli O157 ATCC 700728 [4]) was 12 mm, the “Zone of inhibition, inhibition scale” value (S. aureus ATCC 25923) was “− (0–6 mm (−))” and the Zone of inhibition (S. aureus ATCC 25923) was 0 mm.
In the case of `CC(=O)c1ccc2cc(S(=O)(=O)Nc3ccccc3C)ccc2c1` [Compound 5f, 6-Acetyl-N-(o-tolyl)naphthalene-2-sulfonamide], the “Zone of inhibition, inhibition scale” value (C. albicans ATCC 10231 [1]) is reported as “+ (7–11 mm (+))”, the Zone of inhibition (C. albicans ATCC 10231 [1]) is reported as 12 mm and the “Zone of inhibition, inhibition scale” value (A. flavus isolate) is reported as “− (0–6 mm (−))”. For the same compound, the Zone of inhibition (A. flavus isolate) was 0 mm, the Zone of inhibition (E. coli O157 ATCC 700728 [4]) was 11 mm and the “Zone of inhibition, inhibition scale” value (S. aureus ATCC 25923) was “− (0–6 mm (−))”. For the same compound, the Zone of inhibition (S. aureus ATCC 25923) was 0 mm.
With `CC(=O)c1ccc2cc(S(=O)(=O)Nc3cccc(Cl)c3)ccc2c1` [Compound 5d, 6-Acetyl-N-(3-chlorophenyl)naphthalene-2-sulfonamide] the “Zone of inhibition, inhibition scale” value (C. albicans ATCC 10231 [1]) was “+ (7–11 mm (+))”, the Zone of inhibition (C. albicans ATCC 10231 [1]) was 15 mm and the MIC (C. albicans ATCC 10231 [2]) was 10 mg/mL (≈ 27.8 mM). For the same compound, the “Zone of inhibition, inhibition scale” value (A. flavus isolate) was “− (0–6 mm (−))”, the Zone of inhibition (A. flavus isolate) was 0 mm and the Zone of inhibition (E. coli O157 ATCC 700728 [4]) was 10 mm. For the same compound, the “Zone of inhibition, inhibition scale” value (S. aureus ATCC 25923) was “− (0–6 mm (−))” and the Zone of inhibition (S. aureus ATCC 25923) was 0 mm.
Work on `CCn1cc(C(=O)O)c(=O)c2cc(F)c(N3CCNCC3)cc21` [Nor, norfloxacin, reference compound] yielded an IC50 (E. coli topoisomerase IV) of 25.8 µM and an IC50 (E. coli DNA gyrase) of 11.1 µM.
In the case of `CC(=O)c1ccc2cc(S(=O)(=O)Nc3ccccc3)ccc2c1` [Compound 5a, 6-Acetyl-N-phenylnaphthalene-2-sulfonamide], the “BCL2 gene expression level” value (BCL2) is reported as “significantly decreased”, the IC50 (MCF7 cells) is reported as 42.1 µM and the “(SI) MCF7, selectivity index” value (MCF7 cells) is reported as 2.15. For the same compound, the “JAK2 gene expression level” value (JAK2) was “significantly decreased”, the “Zone of inhibition, inhibition scale” value (C. albicans ATCC 10231 [1]) was “++ (12–14 mm (++))” and the Zone of inhibition (C. albicans ATCC 10231 [1]) was 12 mm. The “Zone of inhibition, inhibition scale” value (A. flavus isolate) was “− (0–6 mm (−))”, the Zone of inhibition (A. flavus isolate) was 0 mm and the IC50 (STAT3 [3]) was 7.87 ± 0.74 µM. For the same compound, the “IL6 gene expression level” value (IL6) was “significantly decreased”, the “c-MYC gene expression level” value (c-MYC) was “significantly decreased” and the “STAT3 gene expression level” value (STAT3 [5]) was “significantly decreased”. For the same compound, the “Zone of inhibition, inhibition scale” value (S. aureus ATCC 25923) was “− (0–6 mm (−))” and the Zone of inhibition (S. aureus ATCC 25923) was 0 mm.
`COc1cccc2c1C(=O)c1c(O)c3c(c(O)c1C2=O)C[C@@](O)(C(=O)CO)C[C@@H]3O[C@H]1C[C@H](N)[C@H](O)[C@H](C)O1` [Doxorubicin, reference compound] was tested, and the “BCL2 gene expression level” value (BCL2) was “significantly decreasing”, the IC50 (MCF7 cells) was 22.8 µM and the “(SI) MCF7, selectivity index” value (MCF7 cells) was 3.07. For the same compound, the “JAK2 gene expression level” value (JAK2) was “significantly decreasing”, the “BAX gene expression level” value (BAX) was “significantly raised” and the “Cyclin D1 gene expression level” value (Cyclin D1) was “significantly decreasing”. For the same compound, the “IL6 gene expression level” value (IL6) was “significantly decreasing”, the “c-MYC gene expression level” value (c-MYC) was “significantly decreasing” and the “STAT3 gene expression level” value (STAT3 [5]) was “significantly decreasing”.
For `COc1ccc(NS(=O)(=O)c2ccc3cc(C(C)=O)ccc3c2)cc1` [Compound 5g, 6-Acetyl-N-(4-methoxyphenyl)naphthalene-2-sulfonamide], the “Zone of inhibition, inhibition scale” value (C. albicans ATCC 10231 [1]) was “+ (7–11 mm (+))”, the Zone of inhibition (C. albicans ATCC 10231 [1]) was 10 mm and the “Zone of inhibition, inhibition scale” value (A. flavus isolate) was “− (0–6 mm (−))”. The Zone of inhibition (A. flavus isolate) was 0 mm, the “Zone of inhibition, inhibition scale” value (E. coli O157 ATCC 700728 [4]) was “++ (12–14 mm (++))” and the Zone of inhibition (E. coli O157 ATCC 700728 [4]) was 12 mm. The “Zone of inhibition, inhibition scale” value (S. aureus ATCC 25923) was “− (0–6 mm (−))” and the Zone of inhibition (S. aureus ATCC 25923) was 0 mm.
`CC(=O)c1ccc2cc(S(=O)(=O)Nc3cccnc3)ccc2c1` [Compound 5j, 6-Acetyl-N-(pyridin-3-yl)naphthalene-2-sulfonamide] was tested, and the MIC (E. coli O157 ATCC 700728 [6]) was 20 mg/mL (≈ 61.3 mM), the “Zone of inhibition, inhibition scale” value (C. albicans ATCC 10231 [1]) was “+++ (15–17 mm (+++))” and the Zone of inhibition (C. albicans ATCC 10231 [1]) was 16 mm. The MIC (C. albicans ATCC 10231 [2]) was 10 mg/mL (≈ 30.6 mM), the “Zone of inhibition, inhibition scale” value (A. flavus isolate) was “+ (7–11 mm (+))” and the Zone of inhibition (A. flavus isolate) was 7 mm. For the same compound, the Zone of inhibition (E. coli O157 ATCC 700728 [4]) was 16 mm, the “Zone of inhibition, inhibition scale” value (S. aureus ATCC 25923) was “− (0–6 mm (−))” and the Zone of inhibition (S. aureus ATCC 25923) was 0 mm.
In the case of `CC(=O)c1ccc2cc(S(=O)(=O)NCc3ccccc3)ccc2c1` [Compound 5h, 6-Acetyl-N-benzylnaphthalene-2-sulfonamide], the “Zone of inhibition, inhibition scale” value (C. albicans ATCC 10231 [1]) is reported as “+ (7–11 mm (+))”, the Zone of inhibition (C. albicans ATCC 10231 [1]) is reported as 7 mm and the “Zone of inhibition, inhibition scale” value (A. flavus isolate) is reported as “+ (7–11 mm (+))”. The Zone of inhibition (A. flavus isolate) was 10 mm, the Zone of inhibition (E. coli O157 ATCC 700728 [4]) was 10 mm and the “Zone of inhibition, inhibition scale” value (S. aureus ATCC 25923) was “++ (12–14 mm (++))”. It also gave a Zone of inhibition (S. aureus ATCC 25923) of 14 mm.
